Test results: ChEMBL document CHEMBL1138558, “Synthesis of some new 1,2,4-triazoles, their Mannich and Schiff bases and evaluation of their antimicrobial activities” (2009)
Activity calls are given as the source filed them. The rule behind the calls is not given here.

Assays:
Format in all cases: functional
Pseudomonas aeruginosa [1] = assay: Antimicrobial activity against Pseudomonas aeruginosa ATCC 27853 at 10 ug after 18 hrs by agar-well diffusion method; settings: ATCC 27853, 18 h, read-out: IZ
Enterococcus faecalis [2] = assay: Antimicrobial activity against Enterococcus faecalis ATCC 29212 at 10 ug after 18 hrs by agar-well diffusion method; settings: ATCC 29212, 18 h, read-out: IZ
Bacillus cereus [3] = assay: Antimicrobial activity against Bacillus cereus 702 Roma at 10 ug after 18 hrs by agar-well diffusion method; settings: read-out: IZ
[4] = test system: Yersinia pseudotuberculosis; assay: Antimicrobial activity against Yersinia pseudotuberculosis ATCC 911 at 10 ug after 18 hrs by agar-well diffusion method; settings: ATCC 911, 18 h, read-out: IZ
Summary of the method: (§1)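 Bacteria suspended in Mueller Hinton broth at about 10⁶ cfu/mL, flood-inoculated onto Mueller Hinton agar and dried. Test substance placed into 5-mm wells bored with a sterile cork-borer. Incubation 18 h at 35 °C, then the inhibition zone around each well measured.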

Staphylococcus aureus [5] = assay: Antimicrobial activity against Staphylococcus aureus ATCC 25923 at 10 ug after 18 hrs by agar-well diffusion method; settings: ATCC 25923, 18 h, read-out: IZ
Escherichia coli [6] = assay: Antimicrobial activity against Escherichia coli ATCC 25922 at 10 ug after 18 hrs by agar-well diffusion method; settings: ATCC 25922, 18 h, read-out: IZ; summary of the method: as §1
Candida albicans [7] = assay: Antimicrobial activity against Candida albicans ATCC 60193 at 5 ug after 18 hrs by agar-well diffusion method; settings: ATCC 60193, 18 h, read-out: IZ
Summary of the method: (§2)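 Yeast suspended in Mueller Hinton broth and diluted to about 10⁶ cfu/mL, then flood-inoculated onto Sabouraud Dextrose Agar and dried. 5-mm wells cut with a sterile cork-borer and filled with test substance. Plates incubated 18 h at 35 °C. Read-out is the zone of inhibition.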

Candida tropicalis [8] = assay: Antimicrobial activity against Candida tropicalis ATCC 13803 at 5 ug after 18 hrs by agar-well diffusion method; settings: ATCC 13803, 18 h, read-out: IZ; summary of the method: as §2
Pseudomonas aeruginosa [9] = assay: Antimicrobial activity against Pseudomonas aeruginosa ATCC 27853 at 10 mg/mL after 18 hrs by agar-well diffusion method; settings: for zone of inhibition at 10000 µg/mL: ATCC 27853, 18 h, read-out: IZ
Summary of the method: (§3)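 Agar-well diffusion: each bacterium suspended in Mueller Hinton broth at about 10⁶ cfu/mL, flood-inoculated onto Mueller Hinton agar and dried. 5-mm wells were cut with a sterile cork-borer and filled with the test solution. Plates were incubated 18 h at 35 °C. The read-out was the diameter of the inhibition zone.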

Bacillus cereus [10] = assay: Antimicrobial activity against Bacillus cereus 702 Roma at 10 mg/mL after 18 hrs by agar-well diffusion method; settings: for zone of inhibition at 10000 µg/mL: read-out: IZ; summary of the method: as §3
Candida tropicalis [11] = assay: Antimicrobial activity against Candida tropicalis ATCC 13803 at 10 mg/mL after 18 hrs by agar-well diffusion method
Summary of the method: (§4)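 Candida cultures were suspended in Mueller Hinton broth at about 10⁶ cfu/mL, flood-inoculated onto Sabouraud dextrose agar and dried. Test solution was loaded into 5-mm wells bored in the agar. Plates were incubated 18 h at 35 °C, and activity was scored as the inhibition zone around each well.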

Staphylococcus aureus [12] = assay: Antimicrobial activity against Staphylococcus aureus ATCC 25923 at 10 mg/mL after 18 hrs by agar-well diffusion method; settings: for zone of inhibition at 10000 µg/mL: ATCC 25923, 18 h, read-out: IZ; summary of the method: as §3
Candida albicans [13] = assay: Antimicrobial activity against Candida albicans ATCC 60193 at 10 mg/mL after 18 hrs by agar-well diffusion method; summary of the method: as §4
[14] = test system: Yersinia pseudotuberculosis; assay: Antimicrobial activity against Yersinia pseudotuberculosis ATCC 911 at 10 mg/mL after 18 hrs by agar-well diffusion method; settings: for zone of inhibition at 10000 µg/mL: ATCC 911, 18 h, read-out: IZ; summary of the method: as §1
Escherichia coli [15] = assay: Antimicrobial activity against Escherichia coli ATCC 25922 at 10 mg/mL after 18 hrs by agar-well diffusion method; settings: for zone of inhibition at 10000 µg/mL: ATCC 25922, 18 h, read-out: IZ; summary of the method: as §3
Enterococcus faecalis [16] = assay: Antimicrobial activity against Enterococcus faecalis ATCC 29212 at 10 mg/mL after 18 hrs by agar-well diffusion method; settings: for zone of inhibition at 10000 µg/mL: ATCC 29212, 18 h, read-out: IZ; summary of the method: as §3

CC1(C)S[C@@H]2[C@H](NC(=O)[C@H](N)c3ccccc3)C(=O)N2[C@H]1C(=O)O [AMPICILLIN] was tested, and the zone of inhibition at 10 µg/disc (Pseudomonas aeruginosa [1]) was 18 mm, the zone of inhibition at 10 µg/disc (Enterococcus faecalis [2]) was 10 mm and the zone of inhibition at 10 µg/disc (Bacillus cereus [3]) was 15 mm. For the same compound, the zone of inhibition at 10 µg/disc [4] was 18 mm, the zone of inhibition at 10 µg/disc (Staphylococcus aureus [5]) was 35 mm and the zone of inhibition at 10 µg/disc (Escherichia coli [6]) was 10 mm.
OC(Cn1cncn1)(Cn1cncn1)c1ccc(F)cc1F [FLUCONAZOLE] showed a zone of inhibition at 5 µg/disc (Candida albicans [7]) of 25 mm and a zone of inhibition at 5 µg/disc (Candida tropicalis [8]) of 25 mm.
Cc1ccc(-n2c(CSc3nnc(-c4ccncc4)n3-c3ccccc3)nn(CN3CCN(C)CC3)c2=S)cc1 was tested, and the “inhibition zone (IZ)” value (Pseudomonas aeruginosa [9]) was “inactive”, the “inhibition zone (IZ)” value (Bacillus cereus [10]) was “inactive” and the “inhibition zone (IZ)” value (Candida tropicalis [11]) was “inactive”. For the same compound, the “inhibition zone (IZ)” value (Staphylococcus aureus [12]) was “inactive”, the “inhibition zone (IZ)” value (Candida albicans [13]) was “inactive” and the “inhibition zone (IZ)” value [14] was “inactive”. For the same compound, the “inhibition zone (IZ)” value (Escherichia coli [15]) was “inactive” and the “inhibition zone (IZ)” value (Enterococcus faecalis [16]) was “inactive”.
For Cc1ccc(Nc2nnc(CSc3nnc(-c4ccncc4)n3-c3ccccc3)s2)cc1, the zone of inhibition at 10000 µg/mL (Pseudomonas aeruginosa [9]) was 35 mm, the zone of inhibition at 10000 µg/mL (Bacillus cereus [10]) was 20 mm and the “inhibition zone (IZ)” value (Candida tropicalis [11]) was “inactive”. The zone of inhibition at 10000 µg/mL (Staphylococcus aureus [12]) was 25 mm, the “inhibition zone (IZ)” value (Candida albicans [13]) was “inactive” and the zone of inhibition at 10000 µg/mL [14] was 22 mm. It also gave a zone of inhibition at 10000 µg/mL (Escherichia coli [15]) of 31 mm and a zone of inhibition at 10000 µg/mL (Enterococcus faecalis [16]) of 20 mm.
For O=C(CSc1nnc(-c2ccncc2)n1-c1ccccc1)N/N=C/c1ccc(O)c(O)c1, the “inhibition zone (IZ)” value (Pseudomonas aeruginosa [9]) was “inactive”, the “inhibition zone (IZ)” value (Bacillus cereus [10]) was “inactive” and the “inhibition zone (IZ)” value (Candida tropicalis [11]) was “inactive”. For the same compound, the “inhibition zone (IZ)” value (Staphylococcus aureus [12]) was “inactive”, the “inhibition zone (IZ)” value (Candida albicans [13]) was “inactive” and the “inhibition zone (IZ)” value [14] was “inactive”. For the same compound, the “inhibition zone (IZ)” value (Escherichia coli [15]) was “inactive” and the “inhibition zone (IZ)” value (Enterococcus faecalis [16]) was “inactive”.
Work on CSc1nnc(-c2ccncc2)n1-c1ccccc1 yielded a zone of inhibition at 10000 µg/mL (Pseudomonas aeruginosa [9]) of 30 mm, a zone of inhibition at 10000 µg/mL (Bacillus cereus [10]) of 30 mm and a zone of inhibition at 10000 µg/mL (Candida tropicalis [11]; ATCC 13803, 18 h, read-out: IZ) of 9 mm. The zone of inhibition at 10000 µg/mL (Staphylococcus aureus [12]) was 25 mm, the zone of inhibition at 10000 µg/mL (Candida albicans [13]; ATCC 60193, 18 h, read-out: IZ) was 9 mm and the zone of inhibition at 10000 µg/mL [14] was 30 mm. It also gave a zone of inhibition at 10000 µg/mL (Escherichia coli [15]) of 30 mm and a zone of inhibition at 10000 µg/mL (Enterococcus faecalis [16]) of 30 mm.
